High-throughput results as filed in PubChem.
CHOP UPR activ: activators of apoptotic arm of unfolded protein response (CHOP); activation, % at 10 µM; 330,000 compounds, 0.34% hits; CHO-CHOP luciferase reporter, UPR activation, luminescence; percent of tunicamycin response over DMSO baseline;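 active = at 10 µM dose, activation of 40% or more, normalized to positive control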;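 note: 100% = tunicamycin at 10 µg/mL and 0% = DMSO alone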
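Dosing – one dose, 10 µM in 0.5% DMSO · System – CHO-CHOP cells, stable luciferase reporter of PERK-eIF2a-CHOP signalling · Input – 500 cells/well · Control set – tunicamycin 10 µg/mL final as positive, DMSO-only wells as negative · Timing – 6 h compound treatment, 37 °C · Measure – % activation vs tunicamycin · Technique – luminescence read with Steady-Glo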
CHOP inh: inhibitors of CHOP induction in ER stress response; CHO-K1 CHOP-promoter luciferase, tunicamycin-induced, 15-18 h; inhibition, % at 10 µM; 220,000 compounds, 3.8% hits; AID 2732;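 active = compounds that reduced the stress-induced luciferase reporter signal by more than about 70% of percent inhibition, limit read from the data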;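 note: 0% = tunicamycin plus vehicle and 100% = wells without tunicamycin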
XBP1 UPR activ: adaptive UPR (XBP1) activation | CHO-XBP1 luciferase reporter, IRE1-XBP1 UPR activation, luminescence; percent of tunicamycin response, DMSO as zero | activation, % at 20 µM | 330,000 compounds, 0.33% hits | AID 463104;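 active = versus positive control, 20 µM dose yields 30% or more activation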;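 note: 100% = tunicamycin at 10 µg/mL and 0% = DMSO only wells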
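Signal: luciferase luminescence; Assay system: CHO-XBP1 luciferase reporter cells; Amount: one thousand reporter cells per well; Dosing: 20 µM single concentration, DMSO 1%; Benchmarks: high control tunicamycin 10 µg/mL final, low control DMSO vehicle only; Schedule: 6 h compound exposure at 37 °C, 5% CO2; Evaluation: percent activation relative to tunicamycin reference.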
Bfl-1 A1 inh: inhibitors of the anti-apoptotic protein A1, read as caspase activation; MEF A1-2A-BIM cells, Caspase-Glo 3/7 luminescence, 3 h; percent of clofoctol response, vehicle zero; caspase activation, % (no concentration beside the values); 330,000 compounds, 0.066% hits; AID 2462;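 active = over half of replicate activation scores above 10%, or exactly half above 10 with the replicate mean above 10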
* hit, by the source's call; x = no result given. This excerpt belongs to a sample that is enriched for hits.

SMILES	CHOP UPR activ	CHOP inh	XBP1 UPR activ	Bfl-1 A1 inh
COc1ccc(/C=C/c2nnc(NC(=O)CSc3ccc(Cl)cc3)s2)cc1	6	24	-4	-1
CCOC(=O)/C=c1\s/c(=C\c2ccc3c(c2)OCCO3)c(=O)n1CC(=O)NCC1CCCO1 (stereo not drawn)	0	86*	1	0
CCC(=O)Nc1ccc(C(=O)OCc2ccc(Cl)c(Cl)c2)cc1	-2	89*	-4	0
COc1ccc(-n2nnnc2SCc2nc3ccccc3s2)cc1	0	82*	3	0
CCCCOC(=O)n1c(=S)oc2cc(Cl)ccc21	4	31	0	0
Cc1ccccc1N=CC1=C(O)c2ccccc2C1=O	-5	78*	-7	-10
Cn1ncc(C#N)c1/N=C/N(Cc1ccccc1)Cc1ccccc1	-1	89*	-2	1
O=C(CC(NC(=O)c1ccccc1)c1ccccc1)NCc1ccccc1 (stereo not drawn)	-1	x	-2	0
COc1ccc(NC(=O)NC2(C)CCS(=O)(=O)C2)cc1 (stereo not drawn)	0	x	-3	x
CCOc1ccc(NS(=O)(=O)c2cc(OC)ccc2OC)cc1	1	-15	-2	0
Cc1ccc(N/N=C2\CC(=O)c3ccccc32)cc1Cl	49*	18	96*	-1
O=C(CC1SC(=O)N(Cc2cccc3ccccc23)C1=O)Nc1nccs1 (stereo not drawn)	0	73*	0	-1
Cc1ccc(NC(=O)c2c(C)nc3ccccn23)cc1C	5	-15	7	-3
O=C(Nc1ccc(Br)cc1F)C1CCCO1 (stereo not drawn)	0	8	-2	-1
CC(=O)Nc1ccc(S(=O)(=O)N2CCC(C(=O)NC3CCCC3)CC2)cc1	0	x	-1	0
CC(C)c1nc(N2CCN(C(=O)c3ccccc3)CC2)c(C#N)c2c1COC(C)(C)C2	4	91*	0	0
COc1ccc(OC)c(/C(O)=C/C(=O)C(=O)Nc2ccccc2OC)c1	-1	75*	-1	1
CCc1nc(N)c(C#N)c(-c2ccc(F)cc2)c1C	-2	6	-2	0
O=S(=O)(c1ccc(Cl)s1)N1CCN(CCc2ccccc2)CC1	1	x	-6	0
CC1(C)[N+]([O-])=C2C(=[N+]([O-])C1(C)C)c1ccccc1/C2=N\O	-1	5	2	0
CCc1ccc(OCc2n[nH]c(=S)n2Cc2ccccc2)cc1	0	4	-1	0
CCOC(=O)CSc1c(-c2ccc(Cl)cc2)[nH]c2ccccc12	4	88*	-3	0
CCCCCC1CCC(C(=O)O)CC1 (stereo not drawn)	-2	22	-1	0
Cc1ccc(Nc2cc(C)nc(-c3ccccc3O)n2)cc1	3	56	0	2
Cc1ccn2cc(-c3cccc(NC(=O)C(C)C)c3)nc2c1	5	-7	2	-1
SMILES	CHOP UPR activ	CHOP inh	XBP1 UPR activ	Bfl-1 A1 inh
Cc1cc(C(=O)Nc2sc(C)c(C)c2C#N)c(C)o1	0	75*	2	-1
COc1cc([N+](=O)[O-])ccc1NC(=S)Nc1cc(C(=O)OC(C)C)cc(C(=O)OC(C)C)c1	15	85*	0	-1
CC1CCC(C(C)C)C(OC(=O)COC(=O)c2ccc(N)cc2)C1 (stereo not drawn)	-1	84*	-3	0
Cc1cc(C)n(-c2nnc(C)n2/N=C/c2cc(Br)ccc2OCc2ccccc2)n1	3	92*	6	-1
CCOc1ccccc1C1C(C#N)=C(SCC(=O)OC)NC(=O)C1C(=O)OC (stereo not drawn)	3	80*	-1	0
O=C(Nc1cccc(C(=O)O)c1)/C(=C\c1ccc2c(c1)OCO2)NC(=O)c1ccc(Br)o1	0	10	-2	0
CCOc1ccc(NC(=O)c2cn(CC(C)C)c(=O)c3c2c2ccccc2n3C)cc1	1	90*	7	-1
O=C(CCc1nnc2n(Cc3ccccc3)c(=O)c3ccccc3n12)NCCCN1CCCCC1	1	x	-2	1
C[C@@H]1COC(=O)[C@H](NC(=O)OCC2c3ccccc3-c3ccccc32)C/C=C\C[C@@H](CC(=O)N[C@@H](CO)Cc2ccccc2)C(=O)N1	1	x	1	0
CCCn1c(C(C)Nc2nc(-c3ccc(C)cc3)cs2)nc2cc(Cl)c(Cl)cc21 (stereo not drawn)	-1	x	-1	0
CCCCCCCn1c(=O)c(C(=O)OC)c(N)c2ccccc21	8	73*	1	-1
Cc1ccc(C(=O)c2cncc(Br)c2)cc1	3	24	-1	0
CCOc1nc(C)ccc1-c1noc(-c2ccccc2OC)n1	1	72*	4	1
CCOC(=O)C1(CCOC)CCN(C2C3CC4CC(C3)CC2C4)CC1 (stereo not drawn)	-2	-18	-2	0
CCOC(=O)c1ccc(NC(=S)Nc2cccc(C)n2)cc1	2	74*	3	0
C/C(=N\N=C(/N)SC1CC(=O)N(c2ccc(Cl)cc2)C1=O)c1cccs1 (stereo not drawn)	1	69	0	0
c1ccc(CNc2ncnc3scc(-c4cccs4)c23)nc1	-1	72*	2	-1
O=C(Cc1cccs1)Nc1nc2c(ccc3ccccc32)s1	1	81*	-2	1
N=C(N)SCc1cn(-c2ccccc2)nc1-c1ccc(Br)cc1	x	106*	x	x
Clc1cccc(CSc2ncn(-c3ccccc3)n2)c1	5	93*	5	0
Cc1ccc(S(=O)(=O)CC(=O)Nc2nc(-c3ccccc3)cs2)cc1	1	90*	-5	1
COc1cccc(NCc2cc(=O)oc3cc(-c4ccccc4)c(O)cc23)c1	3	82*	0	1
N#C/C(=C\c1ccco1)C(=O)NCc1ccccc1	1	-24	1	0
O=C1c2ccccc2-c2n[nH]c(=O)c3ccc(N4CCCCC4)c1c23	0	79*	8	0
FC(F)(F)c1cccc(Cc2noc(CN3CCCCC3c3ccccn3)n2)c1 (stereo not drawn)	-1	74*	-1	0
O=C(COC(=O)c1ccccc1Nc1ccccc1)c1ccccc1	2	21	3	0
O=C(NCC(=O)N1CCN(c2ccccc2O)CC1)c1ccc(Br)o1	-1	x	-2	0
